Measurements gathered from unrelated publications.
Target: Serine/threonine-protein kinase 4 (STK4, Homo sapiens, UniProt Q13043)
Residues used in one study (Q13043 1-487): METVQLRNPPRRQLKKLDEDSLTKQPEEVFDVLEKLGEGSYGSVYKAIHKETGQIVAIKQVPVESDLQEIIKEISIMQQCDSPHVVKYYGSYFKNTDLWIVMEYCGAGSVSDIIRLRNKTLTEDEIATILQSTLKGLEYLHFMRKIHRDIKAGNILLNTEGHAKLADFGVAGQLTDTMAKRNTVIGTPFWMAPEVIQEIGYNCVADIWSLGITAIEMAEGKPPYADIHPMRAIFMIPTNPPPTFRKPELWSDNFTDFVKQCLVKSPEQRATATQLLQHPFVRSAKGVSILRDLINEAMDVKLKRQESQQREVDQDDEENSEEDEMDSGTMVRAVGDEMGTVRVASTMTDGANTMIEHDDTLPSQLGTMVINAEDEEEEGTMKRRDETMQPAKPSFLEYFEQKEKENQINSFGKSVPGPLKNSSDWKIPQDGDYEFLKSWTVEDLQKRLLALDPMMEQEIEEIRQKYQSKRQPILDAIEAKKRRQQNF

| SMILES | test | setting | remaining binding [%] |
| --- | --- | --- | --- |
| CCCOc1ccc([C@@H]2[C@@H](C(=O)O)[C@H](c3ccc4c(c3)OCO4)CN2CC(=O)Nc2c(CC)cccc2CC)cc1 | cell-free assay, competition with immobilised ligand | 1 µM | 95 |
| N[C@@H]1CCN(c2nccc(-c3cnn4ncccc34)n2)C1 | binding | 1 µM | 100 |
| Cc1cnc(Nc2ccc(C(=O)N3CCC(N4CCCC4)CC3)cc2)nc1-c1cc2ccccc2s1 | binding, competition with immobilised ligand | 1 µM | 100 |
| Cc1c(C(=O)O)cc(-c2ccc(C3CCNCC3)cc2)c2ccc(-c3ccc(C(F)(F)F)cc3)cc12 | binding, competition with immobilised ligand | 1 µM | 95 |
| CN(C)c1nccc(-c2cnc3ncccn23)n1 | binding | 1 µM | 88 |
| O=C(NCC1CCOCC1)c1n[nH]cc1NC(=O)c1c(F)cccc1F | binding, competition with immobilised ligand | 1 µM | 100 |
| CCN1CCN(Cc2ccc(C(=O)Nc3ccc(C)c(Oc4ccc5c(c4)CC(=O)N5)c3)cc2C(F)(F)F)CC1 | binding, competition with immobilised ligand | 1 µM | 100 |
| CN(C)c1nccc(-c2cnn3ncccc23)n1 | binding | 1 µM | 100 |
| c1cncc(-c2cccc(Nc3nccc(NC4CCCCC4)n3)c2)c1 | binding, competition with immobilised ligand | 10 µM | 97 |
| CS(=O)(=O)c1cc(C2(NC(=O)c3cncc4c3cnn4-c3ccc(F)cc3)CC2)ccn1 | cell-free assay, competition with immobilised ligand | 1 µM | 77 |
| O=C(c1ccc(Nc2nccc(-c3cc4ccccc4s3)n2)cc1)N1CCC(N2CCCC2)CC1 | binding, competition with immobilised ligand | 1 µM | 100 |
| COc1cnc(Nc2cccc(S(N)(=O)=O)c2)nc1N1CCN(c2ccccc2)C(=O)C1 | binding, competition with immobilised ligand | 1 µM | 98 |
| CC1CCCN1c1nccc(-c2cnn3ncccc23)n1 (centres unmarked) | binding | 1 µM | 98 |
| O=C1CCc2cc(Nc3cc(OC4CCOCC4)c([N+](=O)[O-])cc3Cl)ccc2N1 | cell-free assay, competition with immobilised ligand | 1 µM | 100 |
| c1cnn2ncc(-c3ccnc(N4CCC45COC5)n3)c2c1 | binding | 1 µM | 89 |
| N#CC1(c2ccccn2)CCN(Cc2cc(C(=O)N3CCCC3)c(=O)n3ccccc23)CC1 | cell-free assay, competition with immobilised ligand | 1 µM | 88 |
| O=C(c1ccc(Nc2ncc(Cl)c(-c3cc4ccccc4s3)n2)cc1)N1CCC(N2CCCC2)CC1 | binding, competition with immobilised ligand | 1 µM | 100 |
| FC(F)(F)Oc1cccc(-c2cnc3ccc(-c4ccncc4)nn23)c1 | cell-free assay, competition with immobilised ligand | 5 µM | 100 |
| C[C@H]1CCN(c2nccc(-c3cnn4ncccc34)n2)C1 | binding | 1 µM | 82 |
| Nc1c(C(=O)NCc2ccc(C(=O)NCCCC3CCCCC3)cc2)cnn1-c1ccccc1 | cell-free assay, competition with immobilised ligand | 0.1 µM | 100 |
